Source: ChEMBL document CHEMBL1124929, “Indolo[2,1-a]isoquinolines. Syntheses, steroid hormone receptor binding affinities, and cytostatic activity” (1990)

Experiments:
[1] = target: T1, Androgen Receptor (Bos taurus) (UniProt Q5EM59); test: Relative binding affinity(RBA) for 50% displacement of [3H]mibolerone from Androgen receptor compared to testorone
T1 sequence (whole entry): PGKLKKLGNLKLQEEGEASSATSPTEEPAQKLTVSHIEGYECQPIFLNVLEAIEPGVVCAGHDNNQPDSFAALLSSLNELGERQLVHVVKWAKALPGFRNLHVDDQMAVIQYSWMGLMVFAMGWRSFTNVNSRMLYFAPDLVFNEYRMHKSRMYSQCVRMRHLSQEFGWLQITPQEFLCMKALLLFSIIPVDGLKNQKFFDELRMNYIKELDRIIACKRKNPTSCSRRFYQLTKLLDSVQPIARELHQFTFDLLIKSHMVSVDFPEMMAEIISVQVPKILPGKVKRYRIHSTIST
How it was run: (§1)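 Receptor source was calf uterine cytosol (105000g supernatant, 3 mg/mL protein in assay). Buffers were Tris/EDTA pH 7.4, with NaN₃ for ER, molybdate/glycerol for AR, and sucrose for PR. Tracers were 1 nM [³H]estradiol, [³H]mibolerone or [³H]Org 2058. Incubation was at 0–4 °C for 16 h (ER) or 2 h (AR, PR), with 4–6 competitor concentrations. Nonspecific binding used 2 µM of the unlabeled hormone. Separation was by dextran-coated charcoal. RBA is the ratio of IC50 values for hormone and compound ×100, mean of two triplicate experiments.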

[2] = target: T2, Androgen receptor (Mus musculus) (UniProt P19091); test: Inhibition of seminal vesicle weight in intact mice at 10.0 ug
T2 sequence (whole entry): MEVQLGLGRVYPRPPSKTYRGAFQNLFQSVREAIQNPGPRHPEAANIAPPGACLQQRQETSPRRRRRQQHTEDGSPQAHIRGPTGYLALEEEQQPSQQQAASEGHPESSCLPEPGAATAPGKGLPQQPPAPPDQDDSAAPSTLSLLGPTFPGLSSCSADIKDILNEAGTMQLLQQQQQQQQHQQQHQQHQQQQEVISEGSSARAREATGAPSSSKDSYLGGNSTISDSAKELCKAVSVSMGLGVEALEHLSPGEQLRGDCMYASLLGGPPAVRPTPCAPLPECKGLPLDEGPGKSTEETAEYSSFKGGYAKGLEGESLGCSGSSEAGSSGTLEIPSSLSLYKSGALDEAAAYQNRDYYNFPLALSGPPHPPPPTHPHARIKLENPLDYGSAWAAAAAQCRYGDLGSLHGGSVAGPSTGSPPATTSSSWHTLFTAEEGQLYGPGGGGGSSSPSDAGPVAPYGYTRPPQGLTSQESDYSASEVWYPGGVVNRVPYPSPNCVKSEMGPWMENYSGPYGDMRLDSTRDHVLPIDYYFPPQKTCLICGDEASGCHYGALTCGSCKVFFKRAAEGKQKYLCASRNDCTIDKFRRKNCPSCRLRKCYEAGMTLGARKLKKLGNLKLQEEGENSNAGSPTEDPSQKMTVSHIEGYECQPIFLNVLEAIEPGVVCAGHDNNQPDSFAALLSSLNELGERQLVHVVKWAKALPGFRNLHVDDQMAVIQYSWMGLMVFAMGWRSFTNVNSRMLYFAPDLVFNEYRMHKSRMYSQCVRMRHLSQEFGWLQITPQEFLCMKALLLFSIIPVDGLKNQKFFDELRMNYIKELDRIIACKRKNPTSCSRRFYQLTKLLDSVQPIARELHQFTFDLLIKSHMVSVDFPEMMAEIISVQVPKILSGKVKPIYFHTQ

[3] = target: T2, Androgen receptor (Mus musculus); test: Relative effect on seminal vesicle weight in adult and castrated mice at 1000 ug dose; type: functional, tissue-based
How it was run: (§2)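 Adult male mice, 23–25 g, six per group, were used intact or castrated via the scrotal route under ether 5 days before the test. Castrates received 0.3 mg testosterone propionate daily. Compounds were injected daily in olive oil for nine days. Seminal vesicles were taken 24 h later, fixed in Bouin solution, dried overnight at 100 °C and weighed. Result is organ mg/body g ×100; % inhibition = [1 − treated/control] × 100.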

MCF7 [4] = test: Effect on hormone-dependent MCF-7 human breast cancer cell proliferation at 1x10E-5 M; type: functional
How it was run: (§3)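 Cells were plated at about 2 × 10⁴ per well in six-well dishes. MCF-7 cells were grown in modified improved MEM with 5% NCS, switched to charcoal-treated NCS two weeks before the test, and exposed for 5 days with a re-dose on day 4. MDA-MB 231 cells were grown in McCoy 5a with 10% NCS and exposed for 2 days. Compounds were given 1 day after plating in 0.1% DMSO, with DMSO-matched controls. Read-out was cell number as % T/C, mean of three experiments with six dishes.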

MDA-MB-231 [5] = test: Effect on [3H]thymidine incorporation into MDA-MB 231 human breast cancer cells at 1x10E-5 M; type: functional
How it was run: (§4)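 Cells were seeded at ~2 × 10⁴ per well, treated from the next day in 0.1% DMSO, with DMSO controls. MCF-7 cells were held in charcoal-stripped NCS for 2 weeks, treated for 5 days and re-dosed on day 4. MDA-MB 231 cells were grown in McCoy 5a/10% NCS and treated for 2 days. At the end, 1 µCi [³H]thymidine per well was added for 2 h. Result is % T/C, mean of three experiments × six dishes.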

MCF7 [6] = test: Effect on [3H]thymidine incorporation into MCF-7 human breast cancer cells at 1x10E-6M; type: functional; how it was run: as §4
[7] = target: T3, Estrogen receptor (Mus musculus) (UniProt O08537+P19785); test: (§5) Estrogenic activity in uterotrophic assay in immature mice at 250 ug subcutaneous dose; type: functional
T3 sequence (O08537 whole entry, looked up): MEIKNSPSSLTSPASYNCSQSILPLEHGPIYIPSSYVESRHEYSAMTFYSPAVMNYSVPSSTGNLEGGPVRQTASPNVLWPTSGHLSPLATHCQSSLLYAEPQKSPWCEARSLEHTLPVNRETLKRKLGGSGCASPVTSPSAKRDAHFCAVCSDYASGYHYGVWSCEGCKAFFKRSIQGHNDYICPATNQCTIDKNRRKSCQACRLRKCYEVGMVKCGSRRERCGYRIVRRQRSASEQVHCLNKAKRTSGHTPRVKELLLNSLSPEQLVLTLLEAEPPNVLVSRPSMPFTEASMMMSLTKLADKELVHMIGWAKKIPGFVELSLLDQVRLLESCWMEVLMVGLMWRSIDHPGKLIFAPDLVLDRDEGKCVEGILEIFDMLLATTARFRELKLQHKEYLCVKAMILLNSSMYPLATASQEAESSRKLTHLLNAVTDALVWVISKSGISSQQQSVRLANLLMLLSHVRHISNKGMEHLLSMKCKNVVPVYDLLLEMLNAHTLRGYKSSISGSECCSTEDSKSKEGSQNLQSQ
T3 sequence (P19785 whole entry, looked up): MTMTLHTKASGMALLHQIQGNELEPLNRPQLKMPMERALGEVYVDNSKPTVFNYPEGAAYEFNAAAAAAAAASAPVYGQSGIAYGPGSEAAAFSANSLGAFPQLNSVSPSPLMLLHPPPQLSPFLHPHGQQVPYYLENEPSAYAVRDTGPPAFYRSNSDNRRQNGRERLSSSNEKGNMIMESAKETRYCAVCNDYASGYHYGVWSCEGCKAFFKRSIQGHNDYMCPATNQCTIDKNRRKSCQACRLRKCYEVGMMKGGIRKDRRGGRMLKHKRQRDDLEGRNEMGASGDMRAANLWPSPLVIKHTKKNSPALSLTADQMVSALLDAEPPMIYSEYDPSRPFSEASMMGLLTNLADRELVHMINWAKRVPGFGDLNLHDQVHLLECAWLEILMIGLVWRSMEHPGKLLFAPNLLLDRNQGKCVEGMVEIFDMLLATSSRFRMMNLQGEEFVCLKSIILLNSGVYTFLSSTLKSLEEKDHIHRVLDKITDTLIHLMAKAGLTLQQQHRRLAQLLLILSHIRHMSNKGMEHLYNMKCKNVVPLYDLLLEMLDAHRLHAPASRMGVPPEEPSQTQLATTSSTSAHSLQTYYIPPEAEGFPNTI
How it was run: (§6)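 Immature female NMRI mice, 20 days old, in groups of 6-10, were dosed sc once daily for three consecutive days. Compounds were given in PEG/0.9% saline 1:1; vehicle controls were included. Animals were killed 24 h after the last dose. Uteri were fixed in Bouin solution and the effect was taken as uterine dry weight (mg)/body weight (g) ×100, given as mean ± SD.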

[8] = target: T3, Estrogen receptor (Mus musculus); test: (§7) Estrogenic activity in uterotrophic assay in immature mice at 10.0 ug subcutaneous dose; type: functional; how it was run: as §6
[9] = target: T3, Estrogen receptor (Mus musculus); test: (§8) Estrogenic activity in uterotrophic assay in immature mice at 2 ug subcutaneous dose; type: functional; how it was run: as §6
[10] = target: T3, Estrogen receptor (Mus musculus); test: Inhibition of 0.4 ug estrone-stimulated uterine growth in mice at 2 ug subcutaneous dose; type: functional
How it was run: (§9)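 Immature 20-day-old female NMRI mice received sc injections on three consecutive days. Each injection held 0.4 µg estrone plus the compound in PEG/saline 1:1. […] Significance was tested by Mann-Whitney U test.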

[11] = target: Estrogen receptor (Bos taurus) (UniProt Q9XSB5+P49884); test: Relative binding affinity(RBA) for 50% displacement of [3H]-estradiol from Estrogen receptor compared to 17-beta-estradiol; type: protein assay; how it was run: as §1
[12] = target: T3, Estrogen receptor (Mus musculus); test: (§10) Estrogenic activity in uterotrophic assay in immature mice at 50.0 ug subcutaneous dose; type: functional; how it was run: as §6
MDA-MB-231 [13] = test: Effect on [3H]thymidine incorporation into MDA-MB 231 human breast cancer cells at 5x10E-6M; type: functional; how it was run: as §4
[14] = target: T2, Androgen receptor (Mus musculus); test: Relative effect on seminal vesicle weight in adult and castrated mice at 100 ug dose; type: functional, tissue-based; how it was run: as §2
[15] = target: T3, Estrogen receptor (Mus musculus); test: as §10; type: functional; how it was run: as §6; remark: listed apart in the source
MDA-MB-231 [16] = test: Effect on [3H]-thymidine incorporation into MDA-MB 231 human breast cancer cells at 1x10E-6M; type: functional; how it was run: as §4
Bos taurus = species: Bos taurus; test: Relative binding affinity(RBA) as ratio of progesterone and compound required to displace [3H]-org 2058 binding to Progesterone receptor by 50%; how it was run: as §1
MDA-MB-231 [17] = test: Cytostatic effect on hormone-independent MDA-MB 231 human breast cancer cell proliferation at 1x10E-5 M; type: functional; how it was run: as §3
MCF7 [18] = test: Effect on [3H]thymidine incorporation into MCF-7 human breast cancer cells at 1x10E-5 M; type: functional; how it was run: as §4
[19] = target: T2, Androgen receptor (Mus musculus); test: Inhibition of seminal vesicle weight in intact mice at 100 ug
MDA-MB-231 [20] = test: Cytostatic effect on hormone-independent MDA-MB 231 human breast cancer cell proliferation at5x10E-6M; type: functional; how it was run: as §3
[21] = target: T3, Estrogen receptor (Mus musculus); test: as §7; type: functional; how it was run: as §6; remark: listed apart in the source
[22] = target: T2, Androgen receptor (Mus musculus); test: Relative effect on seminal vesicle weight in adult and castrated mice at 10 ug dose; type: functional, tissue-based; how it was run: as §2
MDA-MB-231 [23] = test: Cytostatic effect on hormone-independent MDA-MB 231 human breast cancer cell proliferation at 1x10E-6M; type: functional; how it was run: as §3
[24] = target: T2, Androgen receptor (Mus musculus); test: Inhibition of seminal vesicle weight in intact mice at 10.0 ug; remark: listed apart in the source
[25] = target: T3, Estrogen receptor (Mus musculus); test: as §5; type: functional; how it was run: as §6; remark: listed apart in the source
[26] = target: T3, Estrogen receptor (Mus musculus); test: as §8; type: functional; how it was run: as §6; remark: listed apart in the source
[27] = target: T3, Estrogen receptor (Mus musculus); test: Inhibition of 0.4 ug estrone-stimulated uterine growth in mice at 40.0 ug subcutaneous dose; type: functional; how it was run: as §9
[28] = target: T3, Estrogen receptor (Mus musculus); test: (§11) Estrogenic activity in uterotrophic assay in immature mice at 125 ug subcutaneous dose; type: functional; how it was run: as §6
[29] = target: T3, Estrogen receptor (Mus musculus); test: (§12) Estrogenic activity in uterotrophic assay in immature mice at 40.0 ug subcutaneous dose; type: functional; how it was run: as §6
[30] = target: T3, Estrogen receptor (Mus musculus); test: as §11; type: functional; how it was run: as §6; remark: listed apart in the source
[31] = target: T3, Estrogen receptor (Mus musculus); test: as §12; type: functional; how it was run: as §6; remark: listed apart in the source
[32] = target: T3, Estrogen receptor (Mus musculus); test: Inhibition of 0.4 ug estrone-stimulated uterine growth in mice at 125 ug subcutaneous dose; type: functional; how it was run: as §9
MCF7 [33] = test: Effect on hormone-dependent MCF-7 human breast cancer cell proliferation at 1x10E-6M; type: functional; how it was run: as §3

| RBA [1] | Effect [9] | inhibition [10] | RBA [11] | RBA (Bos taurus) | Effect [26] | Structure (SMILES) | T/C (MCF7 [4]) | T/C (MDA-MB-231 [5]) | T/C (MCF7 [6]) | T/C (MDA-MB-231 [17]) | T/C (MCF7 [18]) | T/C (MDA-MB-231 [23]) | further results |
| --- | --- | --- | --- | --- | --- | --- | --- | --- | --- | --- | --- | --- | --- |
| 0.2 | 52.6 | -8% | 12 | 0.01 | 21.2 | CC(=O)Oc1ccc2c(c1)CC(C)n1c-2cc2cc(OC(C)=O)ccc21 (stereo unspecified) | 7% | 5% | 36% | 5% | 2% | 78% | inhibition [2]: 1%; Relative seminal vesicle weight [3]: 45.2; Effect [7]: 72.2; Effect [8]: 56; Effect [12]: 61.2; T/C (MDA-MB-231 [13]): 10%; Relative seminal vesicle weight [14]: 145; Effect [15]: 53.3; T/C (MDA-MB-231 [16]): 65%; inhibition [19]: 27%; T/C (MDA-MB-231 [20]): 10%; Effect [21]: 26.3; Relative seminal vesicle weight [22]: 195; inhibition [24]: 1%; Effect [25]: 61.1 |
| 0.03 | 48.2 | 19.6% | 4.6 | < 0.01 | 14.5 | CCC1Cc2cc(OC(C)=O)ccc2-c2c(C=O)c3cc(OC(C)=O)ccc3n21 (stereo unspecified) | 13% | 7% | 41% | 14% | 3% | 75% | inhibition [27]: 2.6%; Effect [28]: 54.7; Effect [29]: 38.2; Effect [30]: 56; Effect [31]: 54.7; inhibition [32]: 2.7%; T/C (MCF7 [33]): 55% |
